Source: ChEMBL document CHEMBL2311469, “Development of new cathepsin B inhibitors: combining bioisosteric replacements and structure-based design to explore the structure-activity relationships of nitroxoline derivatives” (J Med Chem, 2013)
Values belong to the molecule of their own block, whether it stands above or below them. The source made the active and inactive calls. The calls are words filed in the database; no cut-off is given here.

Legend:
Homo sapiens [1] = species on record: Homo sapiens; test: Selectivity ratio of Ki for human liver cathepsin H to Ki for human recombinant cathepsin B
Cathepsin B [2] = target: T1, Cathepsin B (Homo sapiens, UniProt P07858); test: Mixed inhibition of human recombinant cathepsin B endopeptidase activity using Z-Arg-Arg-AMC substrate assessed as inhibition constant for enzyme-substrate-inhibitor complex
Cathepsin B [3] = target: T1, Cathepsin B; test: Mixed inhibition of human recombinant cathepsin B […] assessed as inhibition constant for enzyme-inhibitor complex
Pro-cathepsin H [4] = target: T2, Pro-cathepsin H (Homo sapiens, UniProt P09668); test: Uncompetitive inhibition of human liver cathepsin H endopeptidase activity using R-AMC substrate assessed as inhibition constant for enzyme-substrate-inhibitor complex
T2 sequence (P09668 whole entry): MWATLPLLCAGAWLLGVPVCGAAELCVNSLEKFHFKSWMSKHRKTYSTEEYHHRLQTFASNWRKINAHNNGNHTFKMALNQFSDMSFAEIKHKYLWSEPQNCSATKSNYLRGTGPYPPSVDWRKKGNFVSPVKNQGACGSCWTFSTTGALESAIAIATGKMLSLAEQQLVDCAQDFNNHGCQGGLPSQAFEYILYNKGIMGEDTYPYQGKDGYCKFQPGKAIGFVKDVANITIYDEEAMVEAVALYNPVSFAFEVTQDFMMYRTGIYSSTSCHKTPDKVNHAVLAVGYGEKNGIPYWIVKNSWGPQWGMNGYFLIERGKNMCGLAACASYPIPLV
Summary of the method: (§1)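 Ki from rates at three substrate levels with inhibitor at 0, 20, 40, 60, 80, 100 and 200 μM. Enzymes were preactivated 5 min at 37 °C. CatL (recombinant, E. coli): 100 mM acetate pH 5.5, Z-Phe-Arg-AMC 0.5/1/4 μM. CatH (native, human liver): 100 mM phosphate pH 6.8, Arg-AMC 20/80/160 μM. Buffers held 0.1% PEG 8000, 5 mM DTT and 1.5 mM EDTA, plus 5% DMSO. Two runs in duplicate.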

Cathepsin B [5] = target: T1, Cathepsin B; test: Noncompetitive inhibition of human recombinant cathepsin B exopeptidase activity using Abz-Gly-Ile-Val-Arg-Ala-Lys(Dnp)-OH substrate
Summary of the method: (§2)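 Human recombinant catB, preactivated 5 min at 37 °C in assay buffer containing 0.1% PEG 8000, 5 mM DTT and 1.5 mM EDTA. […] Exopeptidase: 60 mM acetate pH 5.0, Abz-GIVRAK(Dnp)-OH 1/3/6 μM (Km 6.3 μM). Inhibitor 0–200 μM, 5% DMSO, 37 °C, fluorescence rate; two runs in duplicate.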

Procathepsin L = Procathepsin L (Homo sapiens, UniProt P07711); test: Competitive inhibition of human recombinant cathepsin L endopeptidase activity using Z-FR-AMC substrate expressed in Escherichia coli assessed as inhibition constant for enzyme-inhibitor complex; summary of the method: as §1
Homo sapiens [6] = species on record: Homo sapiens; test: Selectivity ratio of Ki for human recombinant cathepsin L to Ki for human recombinant cathepsin B
Cathepsin B [7] = target: T1, Cathepsin B; test: Mixed inhibition of human recombinant cathepsin B exopeptidase activity using Abz-Gly-Ile-Val-Arg-Ala-Lys(Dnp)-OH substrate assessed as inhibition constant for enzyme-substrate-inhibitor complex
Summary of the method: (§3)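 Recombinant human catB was preactivated for 5 min at 37 °C in 60 mM acetate pH 5.0 with 0.1% PEG 8000, 5 mM DTT and 1.5 mM EDTA. Abz-GIVRAK(Dnp)-OH was used at 1, 3 and 6 μM (Km 6.3 μM), with inhibitor at 0–200 μM (seven levels) and 5% DMSO. […] Run twice, each in duplicate.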

Cathepsin B [8] = target: T1, Cathepsin B; test: Mixed inhibition of human recombinant cathepsin B exopeptidase activity using Abz-Gly-Ile-Val-Arg-Ala-Lys(Dnp)-OH substrate assessed as inhibition constant for enzyme-inhibitor complex; summary of the method: as §3
Cathepsin B [9] = target: T1, Cathepsin B; test: Inhibition of human recombinant cathepsin B exopeptidase activity using Abz-Gly-Ile-Val-Arg-Ala-Lys(Dnp)-OH substrate
Cathepsin B [10] = target: T1, Cathepsin B; test: Inhibition of human recombinant cathepsin B endopeptidase activity using Z-Arg-Arg-AMC substrate
Cathepsin B [11] = target: T1, Cathepsin B; test: Uncompetitive inhibition of human recombinant […] assessed as inhibition constant for enzyme-substrate-inhibitor complex
Cathepsin B [12] = target: T1, Cathepsin B; test: Competitive inhibition of human recombinant cathepsin B exopeptidase activity using Abz-Gly-Ile-Val-Arg-Ala-Lys(Dnp)-OH substrate assessed as inhibition constant for enzyme-inhibitor complex; summary of the method: as §2
MCF-10A [13] = test: Inhibition of human MCF10A neoT cell invasion expressing c-Ha-Ras oncogene at 5 uM after 30 mins relative to DMSO-treated control; type: functional; conditions: 72 h, in the assay text read “after 72 hrs” for “after 30 mins”
Summary of the method: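 xCELLigence CIM-16 invasion assay. Upper chamber coated with 5 mg/mL Matrigel; lower well coated with bovine fibronectin. Compound 5 μM or 0.05% DMSO in both chambers, equilibrated 30 min at 37 °C. Then 3 × 10^4 cells seeded in serum-free medium, cell index read every 15 min for 72 h. Invasion = cell index with compound / DMSO; mean ± SD, n = 4, two experiments.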

Pro-cathepsin H [14] = target: T2, Pro-cathepsin H; test: Noncompetitive inhibition of human liver cathepsin H endopeptidase activity using R-AMC substrate assessed as inhibition constant for enzyme-inhibitor complex
Summary of the method: (§4)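 Native catH isolated from human liver was preactivated for 5 min at 37 °C in 100 mM phosphate pH 6.8 with 0.1% PEG 8000, 5 mM DTT and 1.5 mM EDTA. Arg-AMC was used at 20, 80 and 160 μM, with inhibitor at 0–200 μM (seven levels) and 5% DMSO. […] Run twice in duplicate.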

MCF-10A [15] = test: Increase in proliferation of human MCF10A neoT cells expressing c-Ha-Ras oncogene at 5 uM measured at 15 mins interval up to 3 days; type: ADME, cell-based
Summary of the method: (§5)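 MCF-10A neoT cells, 7500 per well, monitored on the xCELLigence impedance system (cell index read every 15 min). After ~10 h, in log growth, 2.5 or 5 μM compound or 0.2% DMSO was added. Run for 72 h, with medium containing inhibitor renewed every 24 h.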

MCF-10A [16] = test: Cytotoxicity against human MCF10A neoT cells expressing c-Ha-Ras oncogene at 5 uM measured at 15 mins interval up to 3 days; type: cell-based; summary of the method: as §5
Cathepsin B [17] = target: T1, Cathepsin B; conditions: MCF10A neoT, 5 uM
MCF-10A [18] = test: Cytotoxicity against human MCF10A neoT cells expressing c-Ha-Ras oncogene at 2.5 uM measured at 15 mins interval up to 3 days; type: cell-based; summary of the method: as §5
Pro-cathepsin H [19] = target: T2, Pro-cathepsin H; test: Noncompetitive inhibition of human liver cathepsin H endopeptidase activity using R-AMC substrate assessed as inhibition constant for enzyme-substrate-inhibitor complex; summary of the method: as §4
Cathepsin B [20] = target: T1, Cathepsin B; conditions: MCF10A neoT, 5 uM; remark: listed apart in the source
MCF-10A [21] = test: Increase in proliferation of human MCF10A neoT cells expressing c-Ha-Ras oncogene at 2.5 uM measured at 15 mins interval up to 3 days; type: ADME, cell-based; summary of the method: as §5

Sequence of Procathepsin L (P07711 whole entry): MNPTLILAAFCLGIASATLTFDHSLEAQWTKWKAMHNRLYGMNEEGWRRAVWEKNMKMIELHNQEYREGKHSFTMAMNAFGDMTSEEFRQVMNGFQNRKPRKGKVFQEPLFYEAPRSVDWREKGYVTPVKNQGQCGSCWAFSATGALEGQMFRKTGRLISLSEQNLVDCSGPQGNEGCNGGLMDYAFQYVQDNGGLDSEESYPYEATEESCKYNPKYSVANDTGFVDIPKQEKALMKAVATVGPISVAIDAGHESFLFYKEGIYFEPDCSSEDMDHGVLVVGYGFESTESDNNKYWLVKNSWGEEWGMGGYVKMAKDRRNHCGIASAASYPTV

Structure (SMILES): O=[N+]([O-])c1ccc(N2CCCC2)c2ccccc12
Ratio Ki (Homo sapiens [1]): 7 | Ki (Cathepsin B [2]): 277 µM | Ki (Cathepsin B [3]): 170 µM | Ki (Pro-cathepsin H [4]): 251 µM | Ki (Cathepsin B [5]): 34 µM | Ki (Procathepsin L): 245 µM | Ratio Ki (Homo sapiens [6]): > 6

Structure (SMILES): CCN(CC)C(=O)C1CCCN(c2ccc([N+](=O)[O-])c3cccnc23)C1 (racemic)
Ki (Cathepsin B [2]): 117 µM | Ki (Cathepsin B [7]): 36 µM | Ki (Cathepsin B [3]): 155 µM | Ki (Cathepsin B [8]): 105 µM

Structure (SMILES): CN(C)c1ccc([N+](=O)[O-])c2cccnc12
inhibition (Cathepsin B [9]): inactive | inhibition (Cathepsin B [10]): inactive

Structure (SMILES): CN(CC#N)Cc1cc([N+](=O)[O-])c2cccnc2c1O
Ki (Cathepsin B [2]): 76 µM | Ki (Cathepsin B [3]): 126 µM | Ki (Cathepsin B [5]): 172 µM

Structure (SMILES): O=S(=O)(O)c1ccc(O)c2ccccc12
inhibition (Cathepsin B [10]): inactive

Structure (SMILES): N#CCN(CC#N)c1ccc([N+](=O)[O-])c2ccccc12
inhibition (Cathepsin B [9]): inactive | inhibition (Cathepsin B [10]): inactive

Structure (SMILES): N#CCNc1ccc([N+](=O)[O-])c2ccccc12
inhibition (Cathepsin B [9]): inactive | inhibition (Cathepsin B [10]): inactive

Structure (SMILES): O=[N+]([O-])c1ccc(NCc2ccccc2)c2ncccc12
Ki (Cathepsin B [2]): 127 µM | Ki (Cathepsin B [3]): 349 µM | Ki (Cathepsin B [5]): 364 µM

Structure (SMILES): O=[N+]([O-])c1cc(CN2CCN(Cc3cccnc3)CC2)c(O)c2ncccc12
Ki (Cathepsin B [2]): 171 µM | Ki (Cathepsin B [3]): 311 µM | Ki (Cathepsin B [5]): 364 µM

Structure (SMILES): N#CCN(Cc1ccccc1)Cc1cc([N+](=O)[O-])c2cccnc2c1O
Ki (Cathepsin B [11]): 19 µM | Ki (Cathepsin B [7]): 8 µM | Ki (Cathepsin B [8]): 79 µM

Structure (SMILES): O=[N+]([O-])c1cc([N+](=O)[O-])c2cccnc2c1O
Ki (Cathepsin B [11]): 72 µM | Ki (Cathepsin B [5]): 146 µM

Structure (SMILES): C#CCNc1ccc([N+](=O)[O-])c2cccnc12
inhibition (Cathepsin B [9]): inactive | inhibition (Cathepsin B [10]): inactive

More lines, main results first:

Ki (Cathepsin B [2]): 116 µM | Ki (Cathepsin B [3]): 203 µM | Ki (Cathepsin B [5]): 243 µM
Structure (SMILES): C[C@@H]1CCCCN1Cc1cc([N+](=O)[O-])c2cccnc2c1O

Ki (Cathepsin B [2]): 58 µM | Ki (Cathepsin B [3]): 198 µM | Ki (Cathepsin B [5]): 154 µM
Structure (SMILES): O=[N+]([O-])c1cc(CNCc2ccccc2)c(O)c2ncccc12

Ki (Cathepsin B [11]): 117 µM | Ki (Cathepsin B [12]): 221 µM
Structure (SMILES): O=C(O)c1cc([N+](=O)[O-])c2cccnc2c1O

Ki (Cathepsin B [2]): 82 µM | Ki (Cathepsin B [3]): 117 µM | Ki (Cathepsin B [5]): 136 µM
Structure (SMILES): CCNCc1cc([N+](=O)[O-])c2cccnc2c1O

Ki (Cathepsin B [2]): 111 µM | Ki (Cathepsin B [3]): 217 µM | Ki (Cathepsin B [5]): 147 µM
Structure (SMILES): Nc1ccc([N+](=O)[O-])c2ccccc12

Ki (Cathepsin B [11]): 5 µM | Ratio Ki (Homo sapiens [1]): 24 | Ki (Pro-cathepsin H [14]): 129 µM | inhibition (Cathepsin B [17]): Active | Ki (Cathepsin B [5]): 426 µM | Ki (Pro-cathepsin H [19]): 129 µM | inhibition (Cathepsin B [20]): Active | Ki (Procathepsin L): 124 µM | Ratio Ki (Homo sapiens [6]): 23
Structure (SMILES): N#CCNCc1cc([N+](=O)[O-])c2cccnc2c1O
inhibition at 5 µM (MCF-10A [13]): 80% | Activity (MCF-10A [15]): 117% | Activity (MCF-10A [16]): Non-toxic | Activity (MCF-10A [18]): Non-toxic | Activity (MCF-10A [21]): 113%
